The structures appear in SMILES notation. Calls of active or inactive are those of the source. The rule behind the calls is not given here.

What all share (type): cell-based
Assay [1] concerns Cystic fibrosis transmembrane conductance regulator (Homo sapiens), P13569 [F508del]. Briefly: Potentiator activity at CFTR F508-del mutant (unknown origin) expressed in human CFBE41o cells harboring HS-YFP assessed as increase in forskolin-stimulated aninon permeability up to 25 uM after 30 mins by fluorescence assay. Put shortly: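 F508del-CFTR/HS-YFP CFBE41o- cells were rescued by 24 h incubation at 27 °C, then exposed 30 min to forskolin (20 μM) plus test compound in PBS. Iodide added to final 100 mM; HS-YFP quenching rate (initial slope dF/dt) from exponential fit of final 10 s, normalized to initial background-subtracted fluorescence; compared with forskolin alone.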

Assay [2] shares this test system. Briefly: Synergistic corrector activity at CFTR F508-del mutant (unknown origin) expressed in human CFBE41o cells harboring HS-YFP preincubated for 24 hrs followed by forskolin/genistein stimulation for 30 mins in presence of VX-809 by fluorescence assay. Put shortly: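 CFBE41o- cells co-expressing F508del-CFTR and HS-YFP treated 24 h with compound (2, 10 or 25 μM) together with VX-809 (1 μM), then stimulated 30 min at 37 °C with forskolin (20 μM) and genistein (50 μM). Iodide influx (final 100 mM) measured as HS-YFP quenching rate.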

The target in assay [3] is Cystic fibrosis transmembrane conductance regulator (Homo sapiens, UniProt P13569, F508DEL). Briefly: Corrector activity at CFTR F508-del mutant (unknown origin) expressed in human CFBE41o cells harboring HS-YFP preincubated for 24 hrs followed by forskolin/genistein stimulation for 30 mins by fluorescence assay.
Chain of Cystic fibrosis transmembrane conductance regulator (P13569 as listed by the source): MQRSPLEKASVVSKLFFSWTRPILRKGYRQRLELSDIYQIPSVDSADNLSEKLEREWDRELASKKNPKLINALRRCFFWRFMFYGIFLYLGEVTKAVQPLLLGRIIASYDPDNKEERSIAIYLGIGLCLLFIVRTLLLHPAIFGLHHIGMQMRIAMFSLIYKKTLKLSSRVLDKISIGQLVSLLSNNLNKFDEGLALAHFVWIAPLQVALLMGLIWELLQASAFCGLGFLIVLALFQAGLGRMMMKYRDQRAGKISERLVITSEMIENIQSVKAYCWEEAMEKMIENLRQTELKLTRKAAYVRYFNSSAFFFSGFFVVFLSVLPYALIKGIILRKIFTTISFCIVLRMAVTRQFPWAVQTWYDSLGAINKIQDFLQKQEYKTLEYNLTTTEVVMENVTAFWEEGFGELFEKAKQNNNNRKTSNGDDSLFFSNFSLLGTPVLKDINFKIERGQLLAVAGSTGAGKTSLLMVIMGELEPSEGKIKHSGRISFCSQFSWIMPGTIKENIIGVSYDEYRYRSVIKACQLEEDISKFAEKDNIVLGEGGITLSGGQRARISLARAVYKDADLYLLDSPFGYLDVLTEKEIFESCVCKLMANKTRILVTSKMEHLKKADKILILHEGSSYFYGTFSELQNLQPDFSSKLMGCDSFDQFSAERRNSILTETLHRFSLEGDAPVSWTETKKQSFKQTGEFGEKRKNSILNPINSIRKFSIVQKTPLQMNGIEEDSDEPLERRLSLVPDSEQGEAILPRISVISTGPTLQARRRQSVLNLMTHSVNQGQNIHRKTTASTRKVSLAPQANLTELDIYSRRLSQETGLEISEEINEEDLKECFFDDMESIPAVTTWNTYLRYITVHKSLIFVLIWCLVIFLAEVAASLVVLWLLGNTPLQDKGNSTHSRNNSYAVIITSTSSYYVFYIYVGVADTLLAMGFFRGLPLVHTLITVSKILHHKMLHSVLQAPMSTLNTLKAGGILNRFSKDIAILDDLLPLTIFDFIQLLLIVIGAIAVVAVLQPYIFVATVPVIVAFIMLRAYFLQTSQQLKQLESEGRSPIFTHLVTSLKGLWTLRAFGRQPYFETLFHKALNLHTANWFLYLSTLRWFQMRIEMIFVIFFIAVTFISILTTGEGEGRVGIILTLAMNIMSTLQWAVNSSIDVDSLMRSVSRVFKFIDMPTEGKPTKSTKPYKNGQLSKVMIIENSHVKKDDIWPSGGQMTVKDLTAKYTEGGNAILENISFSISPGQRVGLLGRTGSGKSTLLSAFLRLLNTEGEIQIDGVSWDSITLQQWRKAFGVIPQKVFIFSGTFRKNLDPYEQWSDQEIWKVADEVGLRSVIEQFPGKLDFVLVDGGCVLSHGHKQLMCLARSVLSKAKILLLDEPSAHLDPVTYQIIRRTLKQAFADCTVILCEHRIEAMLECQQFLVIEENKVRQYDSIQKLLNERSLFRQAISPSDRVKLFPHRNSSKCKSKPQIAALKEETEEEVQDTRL

Chain of Cystic fibrosis transmembrane conductance regulator (Homo sapiens), P13569 [F508del] (P13569 as listed by the source): as above

Consider `CCOC(=O)c1sc(NC(=O)C2(c3ccc4c(c3)OCO4)CC2)nc1-c1ccc(Br)cc1`, for which the outcome in assay [1] and in assay [2] was inactive. Also, the EC50 in assay [3] (read-out: EC50) was found to be 0.3 µM. Take `CN(C)CCN1CCN(c2nc(-c3ccccn3)nc3c2CN(C(=O)c2ccccc2)CC3)CC1`: in assay [3] (read-out: pEC50 (converted)), the EC50 is 100 µM.

In the case of `CCOC(=O)c1sc(NC(=O)C2(c3ccc4c(c3)OCO4)CC2)nc1-c1cccc(Cl)c1`, the outcome in assay [1] and in assay [2] was inactive. Further, the EC50 in assay [3] (read-out: EC50) was 0.55 µM. Consider `Cc1sc(NC(=O)C2(c3ccc4c(c3)OCO4)CC2)nc1-c1ccc(F)cc1`, for which the outcome in assay [1] and in assay [2] was inactive. Further, the EC50 in assay [3] (read-out: EC50) worked out at 0.9 µM. As to `O=C(Nc1nc(-c2cccc(O)c2)cs1)C1(c2ccc3c(c2)OC(F)(F)O3)CC1`, the result in assay [1] and in assay [2] was inactive. For the same compound, in assay [3] (read-out: EC50), the EC50 was determined as 1.3 µM.

For `CN(C)CCN1CCN(c2nc(-c3ccccn3)nc3c2CN(S(=O)(=O)c2ccccc2)CC3)CC1`, the EC50 in assay [3] (read-out: pEC50 (converted)) was 100 µM. As to `Cc1sc(NC(=O)C2(c3ccc4c(c3)OCO4)CC2)nc1-c1ccccc1`, the result in assay [1] and in assay [2] was inactive. In addition, the EC50 in assay [3] (read-out: EC50) is 1.6 µM. Take `COc1ccccc1C(=O)NCCCNc1nc2cc(C)cc(C)c2cc1C#N`: in assay [3] (read-out: pEC50 (converted)), the EC50 was greater than 100 µM. As for `COc1ccc(Cl)cc1Cc1cc(-c2sc(NC(=O)C(C)(C)C)nc2C)nn1C(=O)NCCO`, the EC50 in assay [3] (read-out: pEC50 (converted)) is 3.02 µM. For `O=C(Nc1nc(-c2cccc(Cl)c2)cs1)C1(c2ccc3c(c2)OCO3)CC1`, the result in assay [1] and in assay [2] was inactive. Besides, the EC50 in assay [3] (read-out: EC50) was determined as 8.2 µM. In the case of `COc1ccc(Cl)cc1Nc1nc(-c2sc(NC(=O)C(C)(C)C)nc2C)cs1`, the EC50 in assay [3] (read-out: pEC50 (converted)) is 0.708 µM. On the same count and under the same terms, the result for `C=CCc1cc(-c2sc(NC(=O)C(C)(C)C)nc2C)nn1C(=O)Nc1ccc(OC)cc1` reads 0.933 µM; that for `C=CCc1cc(-c2sc(NC(=O)C(C)(C)C)nc2C)nn1C(=O)Nc1ccccc1`, 3.02 µM. Turning to `Cc1sc(NC(=O)C2(c3ccc4c(c3)OCO4)CC2)nc1-c1ccc(Cl)cc1`, the result in assay [1] and in assay [2] was inactive. The EC50 in assay [3] (read-out: EC50) is 2.9 µM.

Turning to `O=C(Nc1nc(-c2ccc(O)cc2)cs1)C1(c2ccc3c(c2)OC(F)(F)O3)CC1`, the result in assay [1] and in assay [2] was inactive. The EC50 in assay [3] (read-out: EC50) was 1.7 µM. Turning to `Cc1nc(NC(=O)C(C)(C)C)sc1-c1cc(Cc2ccccc2)n(C(=O)NCc2ccccc2)n1`, the EC50 in assay [3] (read-out: pEC50 (converted)) was 0.759 µM. Take `CC(=O)Nc1ccc(-c2csc(NC(=O)C3(c4ccc5c(c4)OCO5)CC3)n2)cc1`: the outcome in assay [1] and in assay [2] was inactive. The EC50 was greater than 5 µM in assay [3] (read-out: EC50) and greater than 5.01 µM in assay [3] (read-out: pEC50 (converted)). Turning to `CN1CCN(CCCNc2nc(-c3ccncc3)nc3c2CN(Cc2ccccc2)CC3)CC1`, in assay [3] (read-out: pEC50 (converted)), the EC50 was 100 µM. As to `Cc1cc(C)c2cc(C#N)c(N3CCN(C(=O)c4ccncc4)CC3)nc2c1`, the EC50 in assay [3] (read-out: pEC50 (converted)) is 100 µM. With `O=C(Nc1nc(-c2ccc(O)cc2)cs1)C1(c2ccc3c(c2)OCO3)CC1`, the outcome in assay [1] and in assay [2] was inactive. In assay [3] (read-out: EC50), the EC50 was 1.8 µM. As for `COc1ccc(NC(=O)c2cc(-c3sc(NC(=O)C(C)(C)C)nc3C)n(-c3ccc(Br)cc3)n2)cc1`, in assay [3] (read-out: pEC50 (converted)), the EC50 was 3.39 µM. The same measure, in the same setting: the result for `CN(C)CCN1CCN(c2nc(-c3cccnc3)nc3c2CN(Cc2ccccc2)CC3)CC1` reads greater than 100 µM; that for `CN1CCN(CCCNc2nc(-c3cccnc3)nc3c2CN(Cc2ccccc2)CC3)CC1`, greater than 100 µM. In the case of `Cc1sc(NC(=O)C2(c3ccc4c(c3)OC(F)(F)O4)CC2)nc1-c1cccc(Cl)c1`, the result in assay [1] and in assay [2] was inactive. For the same compound, the EC50 in assay [3] (read-out: EC50) stood at 5.4 µM. Take `Cc1sc(NC(=O)C2(c3ccc4c(c3)OC(F)(F)O4)CC2)nc1-c1ccc(Br)cc1`: the outcome in assay [1] and in assay [2] was inactive. Also, the EC50 in assay [3] (read-out: EC50) was determined as 3.8 µM. In the case of `COc1ccc(NC(=O)n2nc(-c3sc(NC(=O)C(C)(C)C)nc3C)cc2Cc2cc(Cl)ccc2OC)cc1`, the EC50 in assay [3] (read-out: pEC50 (converted)) is 1 µM.

For the compound `COc1ccccc1C(=O)N1CCN(c2nc3cc(C)cc(C)c3cc2C#N)CC1`, the EC50 in assay [3] (read-out: pEC50 (converted)) was 100 µM. Take `CC(=O)NCCCNc1nc(-c2ccccn2)nc2c1CN(Cc1ccc(F)cc1)CC2`: in assay [3] (read-out: pEC50 (converted)), the EC50 was 0.2 µM. As to `CSc1cccc(NC(=O)C2(c3ccc4c(c3)OCO4)CC2)c1`, the outcome in assay [1] and in assay [2] was inactive. Moreover, the EC50 in assay [3] (read-out: EC50) came out at 8 µM.

For `O=C(O)c1ccc(-c2csc(NC(=O)C3(c4ccc5c(c4)OCO5)CC3)n2)cc1`, the result in assay [1] and in assay [2] was inactive. The EC50 in assay [3] (read-out: EC50) is greater than 5 µM; in assay [3] (read-out: pEC50 (converted)), greater than 5.01 µM. Turning to `O=C(Nc1nc(-c2ccc(I)cc2)cs1)C1(c2ccc3c(c2)OCO3)CC1`, the outcome in assay [1] and in assay [2] was inactive. In addition, the EC50 in assay [3] (read-out: EC50) stood at 1.2 µM.

As for `Cc1sc(NC(=O)C2(c3ccc4c(c3)OCO4)CC2)nc1-c1cccc(Cl)c1`, the result in assay [1] and in assay [2] was inactive. Also, the EC50 in assay [3] (read-out: EC50) worked out at 2.3 µM. As for `COc1cccc(C(=O)N2CCN(c3nc4cc(C)cc(C)c4cc3C#N)CC2)c1`, in assay [3] (read-out: pEC50 (converted)), the EC50 is 100 µM.

Turning to `O=C(Nc1nc(-c2ccc(Cl)cc2)cs1)C1(c2ccc3c(c2)OCO3)CC1`, the result in assay [1] and in assay [2] was inactive. Besides, in assay [3] (read-out: EC50), the EC50 turned out to be 2.9 µM.

For `COc1ccc(CN2CCc3nc(-c4ccccn4)nc(N4CCN(CCN(C)C)CC4)c3C2)cc1`, the EC50 in assay [3] (read-out: pEC50 (converted)) was 100 µM. Turning to `CCOC(=O)c1sc(NC(=O)C2(c3ccc4c(c3)OCO4)CC2)nc1-c1ccc(Cl)cc1`, the outcome in assay [1] and in assay [2] was inactive. The EC50 in assay [3] (read-out: EC50) stood at 0.9 µM. Take `Cc1cc(C)c2cc(C#N)c(NCCCNC(=O)c3ccncc3)nc2c1`: the EC50 in assay [3] (read-out: pEC50 (converted)) is 13.2 µM. `Cc1sc(NC(=O)C2(c3ccc4c(c3)OCO4)CC2)nc1-c1ccc(C(=O)O)cc1`: the outcome in assay [1] and in assay [2] was inactive. Further, the EC50 in assay [3] (read-out: EC50) came to 2.9 µM. As for `CCOC(=O)n1nc(-c2sc(NC(=O)C(C)(C)C)nc2C)cc1Cc1ccccc1`, in assay [3] (read-out: pEC50 (converted)), the EC50 is 8.51 µM.

Take `O=C(c1ccccc1)c1sc(NC(=O)C2(c3ccc4c(c3)OCO4)CC2)nc1-c1ccccc1`: the result in assay [1] and in assay [2] was inactive. The EC50 in assay [3] (read-out: EC50) worked out at 0.087 µM. With `Cc1cc(C)c2cc(C#N)c(NCCNC(=O)c3ccccc3)nc2c1`, in assay [3] (read-out: pEC50 (converted)), the EC50 was greater than 100 µM. Still for that read-out and setting: in the case of `CCN(C(C)=O)C1CCN(c2nc(-c3ccccn3)nc3c2CN(Cc2ccc(Cl)cc2)CC3)C1` (stereo unspecified) it was 100 µM; in that of `CN(C)CCN1CCN(c2nc(-c3ccncc3)nc3c2CN(Cc2ccccc2)CC3)CC1`, 100 µM. Turning to `Cc1sc(NC(=O)C2(c3ccc4c(c3)OCO4)CC2)nc1-c1ccc(Br)cc1`, the outcome in assay [1] and in assay [2] was inactive. The EC50 in assay [3] (read-out: EC50) came out at 1.9 µM.

As for `Fc1ccc(CN2CCc3nc(-c4ccccn4)nc(NCCCN4CCCC4)c3C2)cc1`, the EC50 in assay [3] (read-out: pEC50 (converted)) was 0.2 µM. The same measure, in the same setting: the result for `NC(=O)CN1CCN(c2nc(-c3cccnc3)nc3c2CN(Cc2ccccc2)CC3)CC1` reads 100 µM.

On to `O=C(Nc1nc(-c2cccc(F)c2)cs1)C1(c2ccc3c(c2)OCO3)CC1`, for which the result in assay [1] and in assay [2] was inactive. In addition, in assay [3] (read-out: EC50), the EC50 stood at 2.1 µM.

As to `Cc1cc(C)c2cc(C#N)c(N3CCN(C(=O)c4ccccn4)CC3)nc2c1`, the EC50 in assay [3] (read-out: pEC50 (converted)) was 100 µM. For `O=C(Nc1nc(-c2ccc(Br)cc2)cs1)C1(c2ccc3c(c2)OCO3)CC1`, the outcome in assay [1] and in assay [2] was inactive. In addition, the EC50 in assay [3] (read-out: EC50) stood at 4.9 µM. As to `COc1ccc(Cl)cc1Cc1cc(-c2sc(NC(=O)C(C)(C)C)nc2C)nn1C(=O)N1CCOCC1`, in assay [3] (read-out: pEC50 (converted)), the EC50 was 1 µM. The same measure, in the same setting: in the case of `Cc1cc(C)c2cc(C#N)c(N3CCN(C(=O)c4cccnc4)CC3)nc2c1` it was 100 µM. As to `Cc1sc(NC(=O)C2(c3ccc4c(c3)OCO4)CC2)nc1-c1ccc(O)cc1`, the outcome in assay [1] and in assay [2] was inactive. Also, the EC50 in assay [3] (read-out: EC50) stood at 3.9 µM. In the case of `Cc1cc(C)c2cc(C#N)c(NCCNC(=O)c3ccccn3)nc2c1`, in assay [3] (read-out: pEC50 (converted)), the EC50 is greater than 100 µM. For `O=C(Nc1nc(-c2cccc(Cl)c2)cs1)C1(c2ccc3c(c2)OC(F)(F)O3)CC1`, the outcome in assay [1] and in assay [2] was inactive. Take `CC(=O)c1sc(NC(=O)C2(c3ccc4c(c3)OCO4)CC2)nc1C`: the result in assay [1] and in assay [2] was inactive. `NC(=O)C1CCN(c2nc(-c3cccnc3)nc3c2CN(Cc2ccccc2)CC3)CC1`: in assay [3] (read-out: pEC50 (converted)), the EC50 was greater than 100 µM. In the case of `CN(C)CCN1CCN(c2nc(-c3ccccn3)nc3c2CN(Cc2ccc(F)cc2)CC3)CC1`, the EC50 in assay [3] (read-out: pEC50 (converted)) was 100 µM. The same measure, in the same setting: in the case of `Cc1cc(C)c2cc(C#N)c(NCCCNC(=O)c3ccccn3)nc2c1` it was 100 µM; in that of `COc1ccc(C(=O)N2CCN(c3nc4cc(C)cc(C)c4cc3C#N)CC2)cc1`, 100 µM.

The record behind these values is ChEMBL document CHEMBL4145449, “Synthesis and biological evaluation of novel thiazole- VX-809 hybrid derivatives as F508del correctors by QSAR-based filtering tools” (Eur J Med Chem, 2018).
